According to publication PMC12783166 (Clinical Pharmacokinetics, 2025):

Columns and labels:
[1] = Individual predicted steady-state exposures; format: in vivo, human; conditions: human, plasma, oral
Procedure, shortened: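 Steady-state AUC24, Ctrough, Cmax and Cavg were derived from each individual's Bayesian post hoc estimates from the final three-compartment population PK model, with sequential zero-/first-order lagged absorption. Values are summarised per […] as mean (SD) and median (5th–95th percentile).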

[2] = Phase 1 population PK model; format: in vivo, human; conditions: Phase 1 Model
P-gp = conditions: cited from earlier work
[3] = Phase 2 population PK model; format: in vivo, human; conditions: Phase 2 Model
OAT1 = conditions: cited from earlier work
BCRP = conditions: cited from earlier work
OATP1B3 = conditions: cited from earlier work

- AUC ([1]; 10 mg, AUC24, Median (5th to 95th percentile), CGP-MD-01 EM, 10 mg QD): 464 ng·h/mL
- Cmax ([1]; 10 mg, Mean (SD), ADVANCE EM, 10 mg QD): 81.7 ng/mL
- Cmax ([1]; 10 mg, Mean (SD), CGP-MD-01 EM, 10 mg QD): 74.5 ng/mL
- Cmax ([1]; 10 mg, Median (5th to 95th percentile), ADVANCE EM, 10 mg QD): 73.3 ng/mL
- Cmax ([1]; 10 mg, Median (5th to 95th percentile), CGP-MD-01 EM, 10 mg QD): 73.9 ng/mL
- AUC ([1]; 30 mg, AUC24, Mean (SD), ADVANCE EM, 30 mg QD): 1830 ng·h/mL
- AUC ([1]; 30 mg, AUC24, Mean (SD), CGP-MD-01 EM, 30 mg BID): 3900 ng·h/mL
- AUC ([1]; 30 mg, AUC24, Mean (SD), CGP-MD-01 EM, 30 mg QD): 1710 ng·h/mL
- AUC ([1]; 30 mg, AUC24, Median (5th to 95th percentile), ADVANCE EM, 30 mg QD): 1560 ng·h/mL
- AUC ([1]; 30 mg, AUC24, Median (5th to 95th percentile), CGP-MD-01 EM, 30 mg BID): 3180 ng·h/mL
- AUC ([1]; 30 mg, AUC24, Median (5th to 95th percentile), CGP-MD-01 EM, 30 mg QD): 1590 ng·h/mL
- AUC ([1]; 30 mg, AUC24, Median (5th to 95th percentile), PROGRESS CM, 30 mg BID): 3230 ng·h/mL
- Cmax ([1]; 30 mg, Mean (SD), ADVANCE EM, 30 mg QD): 271 ng/mL
- Cmax ([1]; 30 mg, Mean (SD), CGP-MD-01 EM, 30 mg BID): 327 ng/mL
- Cmax ([1]; 30 mg, Mean (SD), CGP-MD-01 EM, 30 mg QD): 260 ng/mL
- Cmax ([1]; 30 mg, Median (5th to 95th percentile), ADVANCE EM, 30 mg QD): 244 ng/mL
- Cmax ([1]; 30 mg, Median (5th to 95th percentile), CGP-MD-01 EM, 30 mg BID): 284 ng/mL
- Cmax ([1]; 30 mg, Median (5th to 95th percentile), CGP-MD-01 EM, 30 mg QD): 247 ng/mL
- Cmax ([1]; 30 mg, Median (5th to 95th percentile), PROGRESS CM, 30 mg BID): 296 ng/mL
- AUC ([1]; 60 mg, AUC24, Mean (SD), ADVANCE EM, 60 mg QD): 3740 ng·h/mL
- AUC ([1]; 60 mg, AUC24, Mean (SD), CGP-MD-01 EM, 60 mg BID): 7940 ng·h/mL
- AUC ([1]; 60 mg, AUC24, Mean (SD), CGP-MD-01 EM, 60 mg QD): 3640 ng·h/mL
- AUC ([1]; 60 mg, AUC24, Mean (SD), ELEVATE EM, 60 mg QD): 3530 ng·h/mL
- AUC ([1]; 60 mg, AUC24, Median (5th to 95th percentile), ADVANCE EM, 60 mg QD): 3220 ng·h/mL
- AUC ([1]; 60 mg, AUC24, Median (5th to 95th percentile), CGP-MD-01 EM, 60 mg BID): 6900 ng·h/mL
- AUC ([1]; 60 mg, AUC24, Median (5th to 95th percentile), CGP-MD-01 EM, 60 mg QD): 3450 ng·h/mL
- AUC ([1]; 60 mg, AUC24, Median (5th to 95th percentile), ELEVATE EM, 60 mg QD): 3310 ng·h/mL
- AUC ([1]; 60 mg, AUC24, Median (5th to 95th percentile), PROGRESS CM, 60 mg QD): 2900 ng·h/mL
- Cmax ([1]; 60 mg, Mean (SD), ADVANCE EM, 60 mg QD): 561 ng/mL
- Cmax ([1]; 60 mg, Mean (SD), CGP-MD-01 EM, 60 mg BID): 634 ng/mL
- Cmax ([1]; 60 mg, Mean (SD), CGP-MD-01 EM, 60 mg QD): 545 ng/mL
- Cmax ([1]; 60 mg, Median (5th to 95th percentile), ADVANCE EM, 60 mg QD): 504 ng/mL
- Cmax ([1]; 60 mg, Median (5th to 95th percentile), PROGRESS CM, 60 mg QD): 504 ng/mL
- Famotidine pre-treatment on Frel ([2]; fractional covariate effect): −0.15
- Famotidine pre-treatment on ka ([2]; fractional covariate effect): −0.51
- Formulation 2 tablet effect on ka ([2]; fractional covariate effect): −0.44
- Formulation 2 tablet on Frel ([2]; fractional covariate effect): −0.17
- Formulation 4 tablet effect on ka ([2]; fractional covariate effect): −0.42
- Oral solution on Frel ([2]; fractional covariate effect): −0.67
- Absorption rate constant [ka (/h)] ([2]; healthy participants): 2.44 h⁻¹
- Apparent clearance healthy participants [CL/F (L/h)] ([2]; healthy participants): 19.82 L/h
- Lag time [ALAG (h)] ([2]; healthy participants): 0.30 h
- Exponential dose effect on ka ([2]; power exponent): −0.41
- σprop ([2]; proportional residual error): 0.12
- ω^2CL/F ([2]; variance of IIV): 0.151
- ω^2Q/F ([2]; variance of IIV): 0.197
- ω^2V1/F ([2]; variance of IIV): 0.136
- ω^2V2/F ([2]; variance of IIV): 0.422
- ω^2ka ([2]; variance of IIV): 0.537
- Blood-plasma ratio [3]: 0.567
- Lag time [ALAG (h)] [3]: 0.298 h
- Effect of solution on ALAG ([3]; fractional covariate effect): −0.191
- Effect of solution on Frel ([3]; fractional covariate effect): −0.547
- Apparent clearance healthy participants [CL/F (L/h)] ([3]; healthy participants): 18.2 L/h
- Absorption rate constant [ka (/h)] ([3]; healthy participants and EM patients): 1.31 h⁻¹
- Apparent clearance patients [CL/F (L/h)] ([3]; patients): 18.2 L/h
- Exponential effect of dose on Frel ([3]; power exponent): 0.163
- Exponential effect of dose on ka ([3]; power exponent): −0.252
- σprop ([3]; proportional residual error): 0.339
- σprop (study CGP-MD-01) ([3]; proportional residual error): 0.572
- σprop (study CGP-PK-02) ([3]; proportional residual error): 0.252
- ω^2CL/F ([3]; variance of IIV): 0.0724
- ω^2Q/F ([3]; variance of IIV): 0.550
- ω^2ka ([3]; variance of IIV): 0.683
- ω^2IOVFrel ([3]; variance of IOV): 0.228
SMILES: C[C@@H]1[C@H](c2c(F)ccc(F)c2F)C[C@H](NC(=O)c2cnc3c(c2)C[C@@]2(C3)C(=O)Nc3ncccc32)C(=O)N1CC(F)(F)F [atogepant, Atogepant]
- Transporter substrate status (P-gp): substrate
- Transporter substrate status (OAT1): substrate
- Transporter substrate status (BCRP): substrate
- Transporter substrate status (OATP1B3): substrate
